The list is not random: actives were taken first. Their share in the collection is about 2.5%.
VIM-2 inhibitor: blocks Pseudomonas aeruginosa VIM-2 metallo-beta-lactamase; inhibition, % at 5.6 µM; purified VIM-2, nitrocefin hydrolysis, epi-absorbance fluorescence; AID 1527; 290,000 compounds, 0.89% hits;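 active = inhibition above the mean of all tested compounds plus 3 SD, cutoff set per screening run, cut at about 7.5% in these data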;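 also: red hydrolysis product quenches plate fluorescence so inhibitors raise well fluorescence; 0% = enzyme with DMSO and 100% = DMSO without enzyme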
dFosB activator: enhances mouse delta FosB homodimer DNA binding; 340,000 compounds, 0.99% hits; purified delta FosB, TAMRA-CDK5 oligo fluorescence polarization; percent of positive-control signal above neutral wells; activation, % at 25 µM;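 active = mean activation above about 17%, with every replicate also reaching it, limit read from the data, passing the limit was not always enough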
IMP-1 inh-1: blocks Pseudomonas aeruginosa IMP-1 metallo-beta-lactamase. purified IMP-1, nitrocefin hydrolysis, epi-absorbance fluorescence. inhibition, % at 5.6 µM. 290,000 compounds, 0.45% hits. AID 1556;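 active = inhibition above the mean plus 3 SD of all compounds in the same screening run, cut at about 4.5% in these data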;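 also: 0% = IMP-1 with DMSO and 100% = DMSO wells lacking enzyme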
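System: purified IMP-1 / Input: IMP-1 dispensed at 0.2 nM / Medium: 50 mM HEPES pH 7.1, 50 µM ZnSO4, 0.05% Brij 35 / Timing: 15 min enzyme–compound preincubation, then 25 min nitrocefin reaction, 25 °C / Technique: plate fluorescence quenching by hydrolysis product, ex 480/em 530 nm / Repeats: singlicate testing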
m5-HT2A agonist: agonists of mouse serotonin 5-HT2A receptor (HTR2A); CHO-K1 mHTR2A beta-arrestin complementation, luminescence; percent of 30 µM serotonin response; AID 624169; activation, % at 7.6 µM; 360,000 compounds, 0.66% hits;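 active = activation above a run cutoff, the mean activation of all tested compounds plus 3 SD, cut at about 14% in these data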;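 also: 0% = plate median of compound wells and 100% = 30 µM serotonin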
Target sequence (P35363 whole entry, looked up): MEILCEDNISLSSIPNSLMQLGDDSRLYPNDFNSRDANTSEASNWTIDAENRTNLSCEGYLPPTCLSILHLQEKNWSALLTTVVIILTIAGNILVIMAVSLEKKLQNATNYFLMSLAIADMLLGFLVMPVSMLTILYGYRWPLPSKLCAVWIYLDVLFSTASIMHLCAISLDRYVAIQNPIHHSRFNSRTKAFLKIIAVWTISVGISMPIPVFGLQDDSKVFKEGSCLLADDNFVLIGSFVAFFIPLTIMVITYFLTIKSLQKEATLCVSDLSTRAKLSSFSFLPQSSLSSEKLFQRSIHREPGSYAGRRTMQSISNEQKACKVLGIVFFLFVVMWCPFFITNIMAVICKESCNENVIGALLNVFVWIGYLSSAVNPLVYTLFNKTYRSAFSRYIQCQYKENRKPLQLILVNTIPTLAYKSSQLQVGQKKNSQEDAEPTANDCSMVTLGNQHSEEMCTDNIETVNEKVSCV
IMP-1 inh-2: selectivity counter-screen for VIM-2 inhibitors: IMP-1 metallo-beta-lactamase inhibitors | shares compounds with VIM-2 inhibitor | purified IMP-1, nitrocefin hydrolysis, epi-absorbance fluorescence | inhibition, % at 5.6 µM | 1,300 tested, under 10 active; call rule not given here;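 also: 0% = enzyme with vehicle and 100% = vehicle without enzyme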
VIM-2 FRET ctr: inhibits VIM-2 in FRET assay to exclude epi-absorbance artifacts. shares compounds with VIM-2 inhibitor. purified VIM-2, CCF2 FRET substrate hydrolysis. inhibition, % at 5.6 µM. 1,300 compounds, 23% hits. AID 1857;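 active = inhibition above the mean of all tested compounds plus 3 SD, cut at about 19% in these data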;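 also: 0% = VIM-2 plus DMSO and 100% = no enzyme wells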
TEM-1 counter: TEM-1 inhibition, counter-screen for VIM-2 inhibitors. AID 1866. shares compounds with VIM-2 inhibitor. 1,300 compounds, 3% hits. Purified TEM-1, nitrocefin hydrolysis, epi-absorbance fluorescence. inhibition, % at 5.6 µM;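 active = inhibition above that campaign's mean inhibition plus 3 SD, cut at about 0.46% in these data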;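 also: 0% = TEM-1 with DMSO and 100% = TEM-1 with 100 µM potassium clavulanate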
Target sequence (P62593 whole entry, looked up): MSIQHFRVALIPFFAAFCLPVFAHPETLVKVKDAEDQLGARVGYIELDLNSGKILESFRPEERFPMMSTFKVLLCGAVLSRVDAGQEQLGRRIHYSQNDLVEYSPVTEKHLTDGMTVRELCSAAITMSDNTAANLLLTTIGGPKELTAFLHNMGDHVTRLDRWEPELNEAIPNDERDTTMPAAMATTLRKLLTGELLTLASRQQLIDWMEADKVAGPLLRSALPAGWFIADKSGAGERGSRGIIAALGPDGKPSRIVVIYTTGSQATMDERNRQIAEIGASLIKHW
VIM-2 confirm 2: confirmation of P. aeruginosa VIM-2 metallo-beta-lactamase inhibitors; shares compounds with VIM-2 inhibitor; purified VIM-2, nitrocefin hydrolysis, epi-absorbance; inhibition, % at 5.6 µM; 1,300 compounds, 96% hits;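 active = inhibition of the VIM-2 beta-lactamase enzyme above about 11% from the earlier first-round screen, limit read from the data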;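 also: 0% = VIM-2 with DMSO and 100% = buffer wells without enzyme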
* marks the source's active call; other numbers are inactive results.

What do the screens show for `CCCN1CCN(CCCNC(=O)c2ccc3nc(N4CCC(C)CC4)sc3c2)CC1`?
VIM-2 inhibitor: 3.4; dFosB activator: 4.6; IMP-1 inh-1: -3.7; m5-HT2A agonist: -4.7

Results for C#CCOCCOCCOCCNc1nc(N2CCOCC2)nc(N2CCN(C(=O)[C@H](C)n3cc(CCC(=O)O)nn3)CC2)n1 ?
dFosB activator: 5.2; m5-HT2A agonist: 10.9

Results for Cn1cc(SCC(=O)N2CCOCC2)c2ccccc21 ?
VIM-2 inhibitor: -0.4; dFosB activator: 2.0; IMP-1 inh-1: -1.6; m5-HT2A agonist: 13.7

How did CCCCCCC(=O)Nc1nc(C)c(-c2csc(Nc3ccccc3OC)n2)s1 do in these assays?
VIM-2 inhibitor: 0.3; dFosB activator: -13.4; IMP-1 inh-1: -1.4; m5-HT2A agonist: -3.5

How did CCN1CCN(C(=O)CCc2nc3ccccc3c(=O)[nH]2)CC1 do in these assays?
VIM-2 inhibitor: 20.7*; dFosB activator: -1.2; IMP-1 inh-1: -0.5; m5-HT2A agonist: -0.4; IMP-1 inh-2: -2.6; VIM-2 FRET ctr: -2.5; TEM-1 counter: -4.5; VIM-2 confirm 2: 42.9*

Results for Cc1nc2ccccc2c2oc(C(=O)NCCCN3CCCC(C)C3)cc12 (stereo not drawn) ?
VIM-2 inhibitor: 18.4*; dFosB activator: -32.4; IMP-1 inh-1: -1.6; m5-HT2A agonist: -2.8; IMP-1 inh-2: -3.0; VIM-2 FRET ctr: 1.7; TEM-1 counter: -6.1; VIM-2 confirm 2: 29.4*

How did Cc1ccc(S(=O)(=O)N2CCN(C(=O)CNC(=O)c3sc4ccccc4c3Cl)CC2)cc1 do in these assays?
dFosB activator: -5.1; m5-HT2A agonist: 12.4

How did CC1CC(C)CN(CCCNC(=O)C2CCN(c3ncnc4c3sc3cccc(F)c34)CC2)C1 (stereo not drawn) do in these assays?
VIM-2 inhibitor: 25.3*; IMP-1 inh-1: -1.1; IMP-1 inh-2: 0.0; VIM-2 FRET ctr: 3.1; TEM-1 counter: -6.2; VIM-2 confirm 2: 35.6*

How did O=C(O)C(NC(=O)c1ccccc1)=C(Cl)Cl do in these assays?
VIM-2 inhibitor: 23.1*; dFosB activator: -3.9; IMP-1 inh-1: -3.6; m5-HT2A agonist: 2.6; IMP-1 inh-2: -2.7; VIM-2 FRET ctr: 44.1*; TEM-1 counter: -5.2; VIM-2 confirm 2: 24.7*

How did CCCC(=O)Nc1ccc(-c2csc(N/N=C\c3ccncc3)n2)cc1 do in these assays?
VIM-2 inhibitor: -0.1; dFosB activator: -16.1; IMP-1 inh-1: -1.3; m5-HT2A agonist: 5.6

What do the screens show for `Cn1c(=O)c2sccc2n2c(CCCC(=O)N3CCN(c4ccccn4)CC3)nnc12`?
VIM-2 inhibitor: 13.1*; dFosB activator: -10.3; IMP-1 inh-1: -3.6; m5-HT2A agonist: -2.8; IMP-1 inh-2: -2.8; VIM-2 FRET ctr: -1.1; TEM-1 counter: -5.9; VIM-2 confirm 2: 19.7*

Results for Clc1ccccc1-c1ccc(/C=N/n2cnnc2)o1 ?
VIM-2 inhibitor: 21.0*; dFosB activator: -8.6; IMP-1 inh-1: -3.6; m5-HT2A agonist: -3.9; IMP-1 inh-2: -3.2; VIM-2 FRET ctr: -1.3; TEM-1 counter: -5.9; VIM-2 confirm 2: 42.4*

How did CSS(=O)(=O)c1cccc2cccnc12 do in these assays?
VIM-2 inhibitor: 38.4*; dFosB activator: 2.0; IMP-1 inh-1: -1.8; m5-HT2A agonist: 2.1; IMP-1 inh-2: -2.5; VIM-2 FRET ctr: -30.2; TEM-1 counter: -5.3; VIM-2 confirm 2: 42.8*

How did CN(c1ccccc1)S(=O)(=O)c1cccc(C(=O)NCC(c2cccs2)N2CCOCC2)c1 (stereo not drawn) do in these assays?
m5-HT2A agonist: -1.7

How did O=C1CCCC/C1=C/Nc1cccc(C(F)(F)F)c1 do in these assays?
VIM-2 inhibitor: 13.1*; dFosB activator: -9.4; IMP-1 inh-1: -3.3; m5-HT2A agonist: 2.8; IMP-1 inh-2: -2.1; VIM-2 FRET ctr: 29.6*; TEM-1 counter: 1.4*; VIM-2 confirm 2: 24.7*

Results for C=CCn1c2ccccc2c2nn(C)c(=S)nc21 ?
VIM-2 inhibitor: 13.8*; dFosB activator: -9.9; IMP-1 inh-1: -1.3; m5-HT2A agonist: 3.9; IMP-1 inh-2: -3.9; VIM-2 FRET ctr: -0.3; TEM-1 counter: -8.4; VIM-2 confirm 2: 17.4*

Results for CCN1CCN(c2ncc(C(=O)Nc3ccccc3C(=O)OC)c3ccccc23)CC1 ?
VIM-2 inhibitor: 18.2*; dFosB activator: -25.8; IMP-1 inh-1: -2.0; m5-HT2A agonist: -8.7; IMP-1 inh-2: -3.6; VIM-2 FRET ctr: 3.1; TEM-1 counter: -5.5; VIM-2 confirm 2: 30.5*

How did CCCOc1ccccc1C(=O)Nc1ccc(S(=O)(=O)N2CCN(C)CC2)cc1 do in these assays?
VIM-2 inhibitor: 50.9*; dFosB activator: -14.6; IMP-1 inh-1: -1.4; m5-HT2A agonist: 5.0; IMP-1 inh-2: -1.6; VIM-2 FRET ctr: -0.6; TEM-1 counter: -7.2; VIM-2 confirm 2: 65.5*

What do the screens show for `CC(O)(c1ccccc1)c1ccc2ccccc2n1` (stereo not drawn)?
dFosB activator: 6.0; m5-HT2A agonist: -1.7

How did Cc1ccc(C(=O)Nc2cnc3ccccn3c2=O)cc1 do in these assays?
VIM-2 inhibitor: -5.4; dFosB activator: -0.6; IMP-1 inh-1: -1.8; m5-HT2A agonist: 9.7

How did CCOC(=O)c1cc(-c2ccc(/C=N\n3cnnc3)o2)ccc1Cl do in these assays?
VIM-2 inhibitor: 57.0*; dFosB activator: -13.4; IMP-1 inh-1: -0.3; m5-HT2A agonist: -11.6; IMP-1 inh-2: -2.7; VIM-2 FRET ctr: -3.5; TEM-1 counter: -5.9; VIM-2 confirm 2: 77.8*

What do the screens show for `COc1cc2c(cc1OC)CN(CCC(C)c1ccc(Cl)cc1)CC2` (stereo not drawn)?
dFosB activator: -9.2; m5-HT2A agonist: -4.2

Results for COC(=O)[C@H](CCSC)NC(=O)Cn1cnc2c(SC)nc(N)nc21 ?
dFosB activator: -1.8; m5-HT2A agonist: 1.0

What do the screens show for `Cc1ccc(-c2c(C(=O)O)c(C(=O)O)c3n2CSC3)cc1`?
VIM-2 inhibitor: 33.9*; dFosB activator: -2.3; IMP-1 inh-1: 2.7; m5-HT2A agonist: 8.1; IMP-1 inh-2: 2.4; VIM-2 FRET ctr: 52.1*; TEM-1 counter: -6.4; VIM-2 confirm 2: 36.8*

Results for CCN(CC)CCOC(=O)c1cccc2c1-c1ccccc1C2O (stereo not drawn) ?
VIM-2 inhibitor: 24.8*; dFosB activator: 7.4; IMP-1 inh-1: -0.1; m5-HT2A agonist: 8.8; IMP-1 inh-2: -4.8; VIM-2 FRET ctr: 3.5; TEM-1 counter: -9.0; VIM-2 confirm 2: 42.9*
